# Measured values reported in ChEMBL document CHEMBL4433221, “Novel Sustainable-by-Design HDAC Inhibitors for the Treatment of Alzheimer's Disease” (ACS Med Chem Lett, 2019).
# Activity calls are given as the source filed them. The calls are words filed in the database; no cut-off is given here.
# How the values were obtained:
# [1] = Neurotoxicity against rat CGN cells assessed as cell viability at 50 uM incubated for 24 hrs by MTT assay; type: toxicity, cell-based; settings: read-out: Activity
# How it was run: (§1)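 Primary rat cerebellar granule neuron cultures were exposed for 24 h to 5, 25 or 50 μM. Viability was measured by MTT and expressed as percentage of untreated controls, as mean ± SE of at least three experiments, each run in triplicate.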
# N9 [2] = assay: Immunomodulatory activity in mouse N9 cells assessed as increase in LPS-induced MRC1 expression at 25 uM incubated for 24 hrs by Western blot analysis; type: functional, cell-based
# How it was run: (§2)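 N9 mouse microglial cells stimulated with LPS (100 ng/mL) and treated at 5 and 25 μM. iNOS and MRC1 levels were read by Western blot with GAPDH as loading control. Densitometry is expressed as percentage of LPS-only cells, as mean ± SE of three independent experiments.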
# [3] = molecular target: Histone deacetylase 3 (Homo sapiens) (UniProt O15379); assay: Inhibition of human recombinant HDAC3 using fluorogenic peptide p53 residues 379-382 (RHKK(Ac)AMC) as residues at 10 uM by fluorescence method
# How it was run: (§3)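 Selectivity profile across HDAC isoforms 1–11 at a single concentration of 10 μM, run in duplicate.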
# [4] = molecular target: T1, Protein deacetylase HDAC6 (Homo sapiens, UniProt Q9UBN7); assay: Inhibition of human recombinant HDAC6 using ZMAL (Z-(Ac)Lys-AMC fluorogenic substrate incubated for 90 mins by fluorescence method
# T1 sequence (Q9UBN7 whole entry): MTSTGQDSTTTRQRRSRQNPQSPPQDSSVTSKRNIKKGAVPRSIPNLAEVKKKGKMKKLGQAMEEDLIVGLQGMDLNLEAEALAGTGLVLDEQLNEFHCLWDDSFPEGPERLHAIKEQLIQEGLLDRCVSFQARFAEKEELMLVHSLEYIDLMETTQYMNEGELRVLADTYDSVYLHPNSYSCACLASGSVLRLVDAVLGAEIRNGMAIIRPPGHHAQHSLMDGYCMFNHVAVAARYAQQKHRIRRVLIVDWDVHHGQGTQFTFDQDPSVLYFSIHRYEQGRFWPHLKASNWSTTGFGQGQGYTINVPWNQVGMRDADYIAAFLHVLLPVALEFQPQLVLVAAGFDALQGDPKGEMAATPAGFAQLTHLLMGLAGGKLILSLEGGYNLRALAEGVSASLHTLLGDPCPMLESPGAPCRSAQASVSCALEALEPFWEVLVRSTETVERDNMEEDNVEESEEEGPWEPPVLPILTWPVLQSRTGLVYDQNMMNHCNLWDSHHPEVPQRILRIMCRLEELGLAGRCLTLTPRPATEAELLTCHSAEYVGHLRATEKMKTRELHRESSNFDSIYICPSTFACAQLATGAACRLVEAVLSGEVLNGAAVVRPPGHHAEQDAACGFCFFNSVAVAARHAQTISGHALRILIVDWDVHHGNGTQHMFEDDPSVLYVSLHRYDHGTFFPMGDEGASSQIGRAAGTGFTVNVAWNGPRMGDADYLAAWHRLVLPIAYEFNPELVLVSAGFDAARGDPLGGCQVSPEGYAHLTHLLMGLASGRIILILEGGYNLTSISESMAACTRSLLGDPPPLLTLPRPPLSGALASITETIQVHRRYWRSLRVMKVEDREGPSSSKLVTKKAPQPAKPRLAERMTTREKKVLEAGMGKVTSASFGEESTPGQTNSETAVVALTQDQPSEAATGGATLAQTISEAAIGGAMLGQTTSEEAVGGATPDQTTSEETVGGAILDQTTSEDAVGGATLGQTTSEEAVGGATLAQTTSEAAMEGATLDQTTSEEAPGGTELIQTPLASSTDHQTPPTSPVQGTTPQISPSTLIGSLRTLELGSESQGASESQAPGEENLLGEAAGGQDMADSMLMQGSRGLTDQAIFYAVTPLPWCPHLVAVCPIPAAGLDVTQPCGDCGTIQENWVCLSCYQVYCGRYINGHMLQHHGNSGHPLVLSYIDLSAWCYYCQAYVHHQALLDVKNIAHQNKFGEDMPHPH
# [5] = molecular target: T2, Polyamine deacetylase HDAC10 (Homo sapiens) (UniProt Q969S8); assay: Inhibition of human recombinant HDAC10 using fluorogenic peptide p53 residues 379-382 (RHKK(Ac)AMC) as residues at 10 uM by fluorescence method; how it was run: as §3
# T2 sequence (whole entry): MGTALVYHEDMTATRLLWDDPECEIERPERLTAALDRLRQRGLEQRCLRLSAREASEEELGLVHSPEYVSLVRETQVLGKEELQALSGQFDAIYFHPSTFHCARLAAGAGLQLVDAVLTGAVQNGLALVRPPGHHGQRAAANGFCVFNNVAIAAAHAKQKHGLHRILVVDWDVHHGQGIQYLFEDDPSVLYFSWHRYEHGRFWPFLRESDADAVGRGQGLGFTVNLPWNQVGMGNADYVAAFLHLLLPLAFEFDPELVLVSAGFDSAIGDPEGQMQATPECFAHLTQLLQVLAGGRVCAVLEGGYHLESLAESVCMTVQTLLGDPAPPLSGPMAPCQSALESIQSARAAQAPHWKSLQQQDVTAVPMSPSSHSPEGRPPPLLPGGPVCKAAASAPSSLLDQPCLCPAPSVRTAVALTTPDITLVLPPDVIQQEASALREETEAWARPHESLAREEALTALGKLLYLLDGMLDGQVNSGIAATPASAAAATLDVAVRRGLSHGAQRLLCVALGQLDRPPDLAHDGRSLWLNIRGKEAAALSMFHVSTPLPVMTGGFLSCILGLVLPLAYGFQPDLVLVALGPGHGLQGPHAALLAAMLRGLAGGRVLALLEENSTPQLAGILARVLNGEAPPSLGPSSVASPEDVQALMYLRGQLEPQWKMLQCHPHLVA
# [6] = molecular target: Histone deacetylase 5 (Homo sapiens) (UniProt Q9UQL6); assay: Inhibition of human recombinant HDAC5 using fluorogenic trifluoroacetyl lysine as substrate at 10 uM by fluorescence method; how it was run: as §3
# [7] = molecular target: T3, Protein deacetylase HDAC6 (Homo sapiens) (UniProt Q9UBN7); assay: Inhibition of human recombinant HDAC6 using fluorogenic peptide p53 residues 379-382 (RHKK(Ac)AMC) as residues at 10 uM by fluorescence method; how it was run: as §3
# T3 sequence (whole entry): T1 sequence (Q9UBN7 whole entry)
# N9 [8] = assay: Immunomodulatory activity in mouse N9 cells assessed as reduction in LPS-induced iNOS expression at 5 to 25 uM incubated for 24 hrs by Western blot analysis; type: functional, cell-based; how it was run: as §2
# N9 [9] = assay: Immunomodulatory activity in mouse N9 cells assessed as reduction in LPS-induced MRC1 expression at 5 to 25 uM incubated for 24 hrs by Western blot analysis; type: functional, cell-based; how it was run: as §2
# [10] = Neurotoxicity against rat CGN cells assessed as cell viability at 5 uM incubated for 24 hrs by MTT assay; type: toxicity, cell-based; settings: read-out: Activity; how it was run: as §1
# Sequence of Histone deacetylase 5 (Homo sapiens) (Q9UQL6 whole entry, the tested form may be a part): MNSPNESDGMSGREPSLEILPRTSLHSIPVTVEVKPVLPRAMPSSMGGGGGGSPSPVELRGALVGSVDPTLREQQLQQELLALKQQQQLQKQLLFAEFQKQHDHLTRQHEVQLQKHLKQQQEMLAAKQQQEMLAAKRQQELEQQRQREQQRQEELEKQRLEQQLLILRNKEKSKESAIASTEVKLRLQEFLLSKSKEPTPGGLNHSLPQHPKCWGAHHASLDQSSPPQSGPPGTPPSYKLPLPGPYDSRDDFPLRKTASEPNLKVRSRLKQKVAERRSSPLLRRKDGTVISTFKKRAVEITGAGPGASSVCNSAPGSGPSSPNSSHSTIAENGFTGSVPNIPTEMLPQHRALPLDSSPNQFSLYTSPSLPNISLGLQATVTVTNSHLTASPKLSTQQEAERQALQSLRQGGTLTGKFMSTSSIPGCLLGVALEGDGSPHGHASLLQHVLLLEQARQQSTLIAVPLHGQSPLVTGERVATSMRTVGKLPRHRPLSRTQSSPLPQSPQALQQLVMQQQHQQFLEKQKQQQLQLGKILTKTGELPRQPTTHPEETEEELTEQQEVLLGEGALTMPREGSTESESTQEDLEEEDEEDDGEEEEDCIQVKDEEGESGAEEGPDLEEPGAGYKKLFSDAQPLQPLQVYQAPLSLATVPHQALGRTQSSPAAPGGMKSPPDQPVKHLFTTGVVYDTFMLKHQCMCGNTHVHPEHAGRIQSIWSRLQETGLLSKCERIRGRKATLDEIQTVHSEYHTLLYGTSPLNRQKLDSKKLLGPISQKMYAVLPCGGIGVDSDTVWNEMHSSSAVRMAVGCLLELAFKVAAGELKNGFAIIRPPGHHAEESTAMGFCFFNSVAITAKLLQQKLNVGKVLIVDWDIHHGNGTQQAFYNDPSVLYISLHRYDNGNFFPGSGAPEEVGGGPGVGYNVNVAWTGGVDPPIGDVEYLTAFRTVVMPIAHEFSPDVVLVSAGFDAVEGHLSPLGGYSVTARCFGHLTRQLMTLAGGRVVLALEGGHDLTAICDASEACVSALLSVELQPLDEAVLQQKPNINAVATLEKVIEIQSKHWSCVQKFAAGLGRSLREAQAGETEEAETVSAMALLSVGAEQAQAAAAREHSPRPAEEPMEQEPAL
# Sequence of Histone deacetylase 3 (Homo sapiens) (O15379 whole entry, the tested form may be a part, canonical isoform): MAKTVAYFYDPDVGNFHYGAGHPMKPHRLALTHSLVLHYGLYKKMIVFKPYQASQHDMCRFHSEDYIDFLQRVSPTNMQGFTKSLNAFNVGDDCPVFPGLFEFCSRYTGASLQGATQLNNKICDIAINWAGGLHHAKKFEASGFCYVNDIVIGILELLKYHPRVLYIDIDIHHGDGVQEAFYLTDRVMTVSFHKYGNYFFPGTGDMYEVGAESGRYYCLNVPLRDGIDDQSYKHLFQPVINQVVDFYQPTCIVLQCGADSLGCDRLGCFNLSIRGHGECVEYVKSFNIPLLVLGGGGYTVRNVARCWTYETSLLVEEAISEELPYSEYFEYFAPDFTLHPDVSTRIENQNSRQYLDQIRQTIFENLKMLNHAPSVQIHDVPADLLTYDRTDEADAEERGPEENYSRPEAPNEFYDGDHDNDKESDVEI
SMILES,"viability at 24 h, 50 µM [1]",Activity (N9 [2]),inhibition [3],IC50 [4],inhibition [5],inhibition [6],inhibition [7],Activity (N9 [8]),Activity (N9 [9]),"viability at 24 h, 5 µM [10]"
COC(=O)c1c(CCCCCCCC(=O)NO)cccc1OC,> 80%,Active,inactive,215 nM,inactive,inactive,Active,Active,–,–
COc1cccc(CCCCCCCC(=O)NO)c1,–,–,inactive,190 nM,inactive,inactive,Active,Active,Dose-dependent effect,≤ 50%
